Results on 21 molecules are retold here after ChEMBL document CHEMBL4354863, “Discovery of Novel Allosteric Inhibitors of Deoxyhypusine Synthase” (J Med Chem, 2020).

Some results are limits rather than exact numbers.

The term IC50 denotes the concentration that inhibits the measured activity by half.

For test [1], the target named is T1, Deoxyhypusine synthase (Homo sapiens, UniProt P49366).
T1 sequence (P49366 whole entry): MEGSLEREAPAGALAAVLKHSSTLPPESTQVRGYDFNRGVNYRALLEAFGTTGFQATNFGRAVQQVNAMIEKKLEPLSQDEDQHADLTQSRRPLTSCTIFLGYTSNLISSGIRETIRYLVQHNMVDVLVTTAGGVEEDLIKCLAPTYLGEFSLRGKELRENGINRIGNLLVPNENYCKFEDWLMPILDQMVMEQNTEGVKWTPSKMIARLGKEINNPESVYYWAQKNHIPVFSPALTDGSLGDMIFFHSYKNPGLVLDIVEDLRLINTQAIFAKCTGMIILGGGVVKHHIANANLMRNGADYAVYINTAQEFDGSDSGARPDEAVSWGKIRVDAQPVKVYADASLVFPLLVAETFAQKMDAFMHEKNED
Put plainly: Inhibition of human N-terminal His6-tagged TEV protease site linked DHPS expressed in Escherichia coli BL21 (DE3) assessed as reduction in radiolabelled amino-butylidene incorporation in eIF5A using [3H]Spermidine trichloride as substrate after 90 to 120 mins in presence of eIF5A and 14 uM NAD+ by Topcount scintillation counting method. The method, boiled down: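 Reaction run 120 min at room temperature, quenched with GC-7, and bound to streptavidin plates for 90–120 min. Plates washed and scintillation-counted. IC50 with 95% CI from nonlinear regression of percent inhibition.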

In test [2] the target is T1, Deoxyhypusine synthase. Put plainly: Competitive inhibition of human N-terminal His6-tagged TEV protease site linked DHPS expressed in Escherichia coli BL21 (DE3) assessed as reduction in radiolabelled amino-butylidene incorporation in eIF5A using 2 uM of [3H]Spermidine trichloride as substrate after 90 to 120 mins in presence of eIF5A and 250 uM NAD+ by Topcount scintillation counting method. The method, boiled down: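 Human DHPS (His-tagged, tag removed with TEV, purified by Ni-affinity and size exclusion), 24 nM, with 1 µM eIF5A, 2 µM [³H]-spermidine (38.5 Ci/mmol) and 250 µM NAD⁺ (×18 Km). Reaction run 120 min at room temperature, stopped with GC-7, and captured on streptavidin plates for 90–120 min. Plates washed with PBS and counted by scintillation. IC50 from nonlinear regression of percent inhibition.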

Test [3] deals with T1, Deoxyhypusine synthase. Put plainly: Competitive inhibition of human N-terminal His6-tagged TEV protease site linked DHPS expressed in Escherichia coli BL21 (DE3) assessed as reduction in radiolabelled amino-butylidene incorporation in eIF5A using 100 uM of [3H]Spermidine trichloride as substrate after 90 to 120 mins in presence of eIF5A and 14 uM NAD+ by Topcount scintillation counting method. The gist of the method: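 Human DHPS expressed in E. coli, Ni-affinity purified, His-tag removed by TEV protease, then size-exclusion purified; 24 nM enzyme. Run with 1 µM eIF5A, 14 µM NAD+, 100 µM [3H]-spermidine (high-spermidine condition), 1 mM DTT, 50 mM Tris-HCl pH 8.0, 120 min at room temperature. Stopped with GC-7, captured on streptavidin plates, PBS-washed, scintillation counted. IC50 from nonlinear regression, 95% CI.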

Turning to `CC(C)(C)c1ccc(NC(=O)c2cccc3[nH]ccc23)cc1`, at Deoxyhypusine synthase [1], the IC50 was determined as 99 µM. Still for that read-out and setting: the result for `CC(C)(C)c1ccc(C(=O)Nc2cccc3cn[nH]c23)cc1` reads > 100 µM. In the case of `O=C(Nc1cccc2[nH]ccc12)c1cc2ccc(I)cc2s1`, the IC50 on Deoxyhypusine synthase [1] turned out to be 0.092 µM.

In the case of `CC(C)(C)c1ccc(C(=O)Nc2cccc3[nH]ncc23)cc1`, at Deoxyhypusine synthase [1], the concentration for half-maximal inhibition (IC50) amounted to 22 µM. Regarding `NC(=O)c1ccc2cc(C(=O)Nc3cccc4[nH]ccc34)sc2c1`, the IC50 on Deoxyhypusine synthase [1] was 11 µM.

As to `O=C(Nc1cccc2[nH]ccc12)c1ccccc1`, at Deoxyhypusine synthase [1], the IC50 was > 100 µM. `O=C(Nc1cccc2[nH]ccc12)c1cc2cccc(Br)c2s1`: the IC50 at Deoxyhypusine synthase [1] was > 100 µM.

As for `O=C(Nc1cccc2[nH]ccc12)c1ccc2ccccc2c1`, the IC50 at Deoxyhypusine synthase [1] was > 100 µM. Same read-out and setting: the result for `CC(C)(C)c1ccc(NC(=O)Nc2cccc3[nH]ccc23)cc1` reads > 100 µM; that for `O=C(Nc1cccc2[nH]ccc12)c1cc2cc(Br)ccc2s1`, > 100 µM. For `O=C(Nc1cccc2[nH]ccc12)c1cc2ccccc2o1`, the IC50 on Deoxyhypusine synthase [1] is > 100 µM. For `N#Cc1ccc2cc(C(=O)Nc3cccc4[nH]ccc34)sc2c1`, on Deoxyhypusine synthase [1], the concentration for half-maximal inhibition (IC50) was 0.43 µM.

Consider `CC(C)(C)c1ccc(C(=O)Nc2cccc3[nH]ccc23)cc1`, for which the IC50 at Deoxyhypusine synthase [1] came to 0.84 µM; on Deoxyhypusine synthase [2], 38 µM. Regarding `O=C(Nc1cccc2[nH]ccc12)c1cc2ccc(Br)cc2s1`, the half-inhibitory concentration (IC50) was determined as 0.062 µM at Deoxyhypusine synthase [1], 56 µM on Deoxyhypusine synthase [2] and 6.9 µM on Deoxyhypusine synthase [3].

As for `N=C(N)NCCCCCCCN`, the results for the IC50 on Deoxyhypusine synthase [1] and at Deoxyhypusine synthase [2] were 0.14 µM and 0.5 µM, respectively. Take `CC(C)(C)c1ccc(S(=O)(=O)Nc2cccc3[nH]ccc23)cc1`: the IC50 on Deoxyhypusine synthase [1] is > 100 µM. Same read-out and setting: the result for `O=C(Nc1cccc2[nH]ccc12)c1cc2ccc(Cl)cc2s1` reads 0.12 µM; that for `CC(C)(C)c1ccc(C(=O)Nc2cccc3c2CCN3)cc1`, > 100 µM. Still for that read-out and setting: the result for `CC(C)(C)c1ccc(C(=O)Nc2cccc3c2CC(=O)N3)cc1` reads 42 µM; that for `CC(C)(C)c1ccc2cc(C(=O)Nc3cccc4[nH]ccc34)sc2c1`, 5.4 µM; that for `O=C(Nc1cccc2[nH]ccc12)c1cc2ccccc2s1`, 2.3 µM.
